# In ChEMBL document CHEMBL5678814, “Novel Mps1 Kinase Inhibitors with Potent Antitumor Activity” (Mol Cancer Ther, 2016):
# Tests used:
# MDA-MB-231 = assay: Antiproliferative activity against human MDA-MB-231 cells assessed as cell growth inhibition incubated for 96 hrs by MTS assay; format: functional, cell-based; settings: MDA-MB-231, 96 h
# NCI-H2228 = assay: Antiproliferative activity against human NCI-H2228 cells assessed as cell growth inhibition incubated for 96 hrs by crystal violet staining; settings: NCI-H2228, 96 h
# SK-MES-1 = assay: Antiproliferative activity against human SK-MES-1 cells assessed as cell growth inhibition incubated for 96 hrs by MTS assay; format: functional, cell-based; settings: SK-MES-1, 96 h
# [1] = Oral bioavailability in male Wistar rat plasma at 0.5 mg/kg measured after 24 hrs by LC/-MS/MS analysis; format: ADME, organism-based
# A2780 = assay: Antiproliferative activity against human A2780 cells assessed as cell growth inhibition incubated for 96 hrs by crystal violet staining; settings: A2780, 96 h
# HT1197 = assay: Antiproliferative activity against human HT1197 cells assessed as cell growth inhibition incubated for 96 hrs by MTS assay; format: functional, cell-based; settings: HT1197, 96 h
# Caov-3 cell line = assay: Antiproliferative activity against human Caov-3 cell line assessed as cell growth inhibition incubated for 96 hrs by crystal violet staining; settings: Caov-3, 96 h
# MDA-MB-453 = assay: Antiproliferative activity against human MDA-MB-453 cells assessed as cell growth inhibition incubated for 96 hrs by crystal violet staining; settings: MDA-MB-453, 96 h
# [2] = molecular target: Serine/threonine-protein kinase 38 (Homo sapiens, UniProt Q15208); assay: Binding affinity to NDR1 (unknown origin) assessed as dissociation constant
# JJN-3 = assay: Antiproliferative activity against human JJN-3 cells assessed as cell growth inhibition incubated for 96 hrs by crystal violet staining; settings: JJN-3, 96 h
# [3] = molecular target: Mast/stem cell growth factor receptor Kit (Homo sapiens, UniProt P10721); assay: Binding affinity to KIT (unknown origin) assessed as dissociation constant
# COLO 320DM = assay: Antiproliferative activity against human COLO 320DM cells assessed as cell growth inhibition incubated for 96 hrs by crystal violet staining
# HCT-116 [4] = assay: Antiproliferative activity against human HCT-116 cells assessed as cell growth inhibition incubated for 96 hrs by crystal violet staining; settings: HCT-116, 96 h
# HeLa = assay: cells; settings: Homo sapiens, 4 h
# VCaP = assay: Antiproliferative activity against human VCaP cells assessed as cell growth inhibition incubated for 96 hrs by MTS assay; format: functional, cell-based
# NCI-H1650 = assay: Antiproliferative activity against human NCI-H1650 cells assessed as cell growth inhibition incubated for 96 hrs by crystal violet staining; settings: NCI-H1650, 96 h
# NCI-H1770 = assay: Antiproliferative activity against human NCI-H1770 cells assessed as cell growth inhibition incubated for 96 hrs by crystal violet staining; settings: NCI-H1770, 96 h
# JeKo-1 = assay: Antiproliferative activity against human JeKo-1 cells assessed as cell growth inhibition incubated for 96 hrs by MTS assay; format: functional, cell-based; settings: JeKo-1, 96 h
# [5] = Clearance in male CD1 mouse blood at 0.5 mg/kg, iv measured after 24 hrs by LC/-MS/MS analysis; format: ADME, organism-based
# Summary of the method: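 Male CD1 mice received a single iv bolus of 0.5 mg/kg in 1% DMSO/99% plasma. Plasma was sampled at 2, 5, 15, 30 and 45 min and at 1, 2, 4, 6, 8 and 24 h, precipitated with ice-cold acetonitrile (1:5), and supernatants were run by LC/MS-MS. Parameters were estimated from plasma concentration data, with AUC by the log-linear trapezoidal rule.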
# NCI-H460 = assay: Antiproliferative activity against human NCI-H460 cells assessed as cell growth inhibition incubated for 96 hrs by crystal violet staining; settings: NCI-H460, 96 h
# [6] = Antitumor activity against human A2780cis cells xenografted female athymic NMRI mouse model assessed as T/C ratio at 2.5 mg/kg, po administered twice daily intermittent for 2 days on/5 days off; format: functional; settings: time 7 day
# NCI-H1155 = assay: Antiproliferative activity against human NCI-H1155 cells assessed as cell growth inhibition incubated for 96 hrs by crystal violet staining; settings: NCI-H1155, 96 h
# [7] = molecular target: Serine/threonine-protein kinase BRSK2 (Homo sapiens, UniProt Q8IWQ3); assay: Binding affinity to BRSK2 (unknown origin) assessed as dissociation constant
# HCT-116 [8] = assay: Antiproliferative activity against human TP53 wildtype HCT-116 cells assessed as cell growth inhibition incubated for 96 hrs by crystal violet staining; settings: HCT-116, 96 h
# Calu-6 = assay: Antiproliferative activity against human Calu-6 cells assessed as cell growth inhibition incubated for 96 hrs by crystal violet staining; settings: Calu-6, 96 h
# OV-90 = assay: Antiproliferative activity against human OV-90 cells assessed as cell growth inhibition incubated for 96 hrs by crystal violet staining; settings: OV-90, 96 h
# A549 = assay: Antiproliferative activity against human A549 cells assessed as cell growth inhibition incubated for 96 hrs by crystal violet staining; settings: A549, 96 h
# [9] = Antiproliferative activity against human HeLa-MaTu cells assessed as cell growth inhibition incubated for 96 hrs by crystal violet staining
# [10] = molecular target: Phosphatidylinositol 5-phosphate 4-kinase type-2 gamma (Homo sapiens, UniProt Q8TBX8); assay: Binding affinity to PIP5K2C (unknown origin) assessed as dissociation constant
# SK-N-AS = assay: Antiproliferative activity against human SK-N-AS cells assessed as cell growth inhibition incubated for 96 hrs by crystal violet staining
# SK-MEL-28 = assay: Antiproliferative activity against human SK-MEL-28 cells assessed as cell growth inhibition incubated for 96 hrs by crystal violet staining; settings: SK-MEL-28, 96 h
# [11] = Synergistic antitumor activity against human MAXF 1384 cells xenografted female athymic NMRI mouse model assessed as MTD at 2 mg/kg,po administered twice daily intermittent for 2 days on/5 days off measured after 48 hrs treatment in the presence of paclitaxel relative to control; format: functional; settings: time 9 day
# SJRH30 = assay: Antiproliferative activity against human Rh30 cells assessed as cell growth inhibition incubated for 96 hrs by MTS assay; format: functional, cell-based; settings: SJRH30, 96 h
# NCI-H2009 = assay: Antiproliferative activity against human NCI-H2009 cells assessed as cell growth inhibition incubated for 96 hrs by crystal violet staining; settings: NCI-H2009, 96 h
# Chain of Serine/threonine-protein kinase 38 (Q15208 whole entry): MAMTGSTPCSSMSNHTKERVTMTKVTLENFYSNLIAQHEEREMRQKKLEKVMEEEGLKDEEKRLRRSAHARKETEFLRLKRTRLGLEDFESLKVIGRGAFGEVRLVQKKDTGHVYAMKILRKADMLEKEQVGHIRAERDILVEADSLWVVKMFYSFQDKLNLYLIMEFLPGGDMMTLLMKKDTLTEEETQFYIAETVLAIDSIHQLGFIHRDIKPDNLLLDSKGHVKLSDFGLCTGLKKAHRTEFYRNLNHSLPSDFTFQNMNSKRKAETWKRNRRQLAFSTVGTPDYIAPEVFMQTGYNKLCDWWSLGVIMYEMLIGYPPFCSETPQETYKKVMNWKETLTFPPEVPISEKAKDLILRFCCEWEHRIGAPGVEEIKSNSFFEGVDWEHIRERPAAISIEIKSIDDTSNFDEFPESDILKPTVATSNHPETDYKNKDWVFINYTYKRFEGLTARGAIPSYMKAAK
# Chain of Mast/stem cell growth factor receptor Kit (P10721 whole entry): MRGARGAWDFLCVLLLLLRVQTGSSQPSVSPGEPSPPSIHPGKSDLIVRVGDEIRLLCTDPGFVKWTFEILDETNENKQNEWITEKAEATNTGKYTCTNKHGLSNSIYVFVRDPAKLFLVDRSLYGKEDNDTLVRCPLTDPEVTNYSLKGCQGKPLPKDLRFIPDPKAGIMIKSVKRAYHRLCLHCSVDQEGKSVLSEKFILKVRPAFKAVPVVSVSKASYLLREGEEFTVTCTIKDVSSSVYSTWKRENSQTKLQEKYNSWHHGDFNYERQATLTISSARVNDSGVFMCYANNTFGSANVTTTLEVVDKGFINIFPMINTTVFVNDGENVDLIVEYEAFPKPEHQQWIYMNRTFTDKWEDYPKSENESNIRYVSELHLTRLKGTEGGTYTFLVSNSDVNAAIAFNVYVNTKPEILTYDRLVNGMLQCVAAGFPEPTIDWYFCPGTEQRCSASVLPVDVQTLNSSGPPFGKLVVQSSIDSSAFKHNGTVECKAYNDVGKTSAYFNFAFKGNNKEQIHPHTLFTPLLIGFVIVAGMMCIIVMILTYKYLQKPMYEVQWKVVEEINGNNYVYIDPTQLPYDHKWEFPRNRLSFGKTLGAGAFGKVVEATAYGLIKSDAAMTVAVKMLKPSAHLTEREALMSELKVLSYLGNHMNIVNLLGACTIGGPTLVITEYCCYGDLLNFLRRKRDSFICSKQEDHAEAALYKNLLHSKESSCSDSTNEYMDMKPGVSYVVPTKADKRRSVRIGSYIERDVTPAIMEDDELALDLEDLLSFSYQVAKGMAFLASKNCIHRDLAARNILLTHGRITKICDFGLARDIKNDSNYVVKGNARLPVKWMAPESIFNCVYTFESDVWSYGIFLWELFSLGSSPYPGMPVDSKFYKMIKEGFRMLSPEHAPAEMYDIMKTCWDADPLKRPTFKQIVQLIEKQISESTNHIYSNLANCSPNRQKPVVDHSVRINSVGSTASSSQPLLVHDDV
# Chain of Serine/threonine-protein kinase BRSK2 (Q8IWQ3 whole entry): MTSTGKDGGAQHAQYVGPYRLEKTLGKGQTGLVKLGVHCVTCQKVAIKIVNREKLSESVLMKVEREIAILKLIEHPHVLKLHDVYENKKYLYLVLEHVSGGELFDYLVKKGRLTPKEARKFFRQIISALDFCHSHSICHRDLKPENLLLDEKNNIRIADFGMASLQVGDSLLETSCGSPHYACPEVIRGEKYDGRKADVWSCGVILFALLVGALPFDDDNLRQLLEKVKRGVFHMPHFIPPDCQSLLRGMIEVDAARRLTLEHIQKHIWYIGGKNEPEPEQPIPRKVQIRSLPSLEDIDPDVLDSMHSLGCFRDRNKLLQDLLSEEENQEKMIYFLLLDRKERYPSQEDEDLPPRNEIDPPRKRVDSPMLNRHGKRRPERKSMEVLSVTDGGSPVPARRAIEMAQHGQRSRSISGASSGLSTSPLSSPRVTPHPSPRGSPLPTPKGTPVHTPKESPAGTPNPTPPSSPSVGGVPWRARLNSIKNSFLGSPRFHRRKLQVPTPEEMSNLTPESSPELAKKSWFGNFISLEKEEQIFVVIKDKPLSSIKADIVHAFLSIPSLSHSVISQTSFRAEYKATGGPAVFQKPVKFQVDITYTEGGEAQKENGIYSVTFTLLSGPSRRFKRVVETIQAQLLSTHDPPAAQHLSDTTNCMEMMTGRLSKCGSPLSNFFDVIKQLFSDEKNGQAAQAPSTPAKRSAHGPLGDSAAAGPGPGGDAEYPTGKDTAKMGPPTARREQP
# Chain of Phosphatidylinositol 5-phosphate 4-kinase type-2 gamma (Q8TBX8 whole entry): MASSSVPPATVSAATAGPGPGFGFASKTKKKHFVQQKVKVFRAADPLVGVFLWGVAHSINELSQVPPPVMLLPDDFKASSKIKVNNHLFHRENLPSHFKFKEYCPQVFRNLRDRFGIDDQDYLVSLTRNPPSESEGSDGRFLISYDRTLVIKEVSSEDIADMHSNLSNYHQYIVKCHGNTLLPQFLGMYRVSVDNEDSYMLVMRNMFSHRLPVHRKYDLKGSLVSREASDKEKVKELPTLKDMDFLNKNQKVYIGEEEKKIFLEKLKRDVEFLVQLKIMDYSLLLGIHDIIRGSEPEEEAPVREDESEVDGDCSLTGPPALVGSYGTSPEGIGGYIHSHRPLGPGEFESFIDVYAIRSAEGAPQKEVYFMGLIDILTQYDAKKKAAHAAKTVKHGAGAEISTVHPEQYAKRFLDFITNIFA
smiles,measurement,setting,value
COc1cc(S(C)(=O)=O)ccc1Nc1nc2ccc(-c3ccc(NC(=O)[C@H](C)c4ccc(F)cc4)cc3)cn2n1 [BAY-1161909],IC50,MDA-MB-231,110 nM
same,IC50,NCI-H2228,> 3000 nM
same,IC50,SK-MES-1,210 nM
same,bioavailability,[1],49%
same,IC50,A2780,69 nM
same,IC50,HT1197,> 3000 nM
same,IC50,Caov-3 cell line,98 nM
same,IC50,MDA-MB-453,> 3000 nM
same,Kd,[2],40000 nM
same,IC50,JJN-3,100 nM
same,Kd,[3],370 nM
same,IC50,COLO 320DM,110 nM
same,IC50,HCT-116 [4],56 nM
same,IC50,HeLa,56 nM
same,IC50,VCaP,> 3000 nM
same,IC50,NCI-H1650,130 nM
same,IC50,NCI-H1770,100 nM
same,IC50,JeKo-1,65 nM
same,clearance,[5],11.5 mL/min/kg
same,IC50,NCI-H460,110 nM
same,T/C,[6],0.43
same,IC50,NCI-H1155,1400 nM
same,Kd,[7],40000 nM
same,IC50,HCT-116 [8],42 nM
same,IC50,Calu-6,> 3000 nM
same,IC50,OV-90,150 nM
same,IC50,A549,130 nM
same,IC50,[9],200 nM
same,Kd,[10],280 nM
same,IC50,SK-N-AS,97 nM
same,IC50,SK-MEL-28,670 nM
same,MED,[11],80%
same,IC50,SJRH30,450 nM
same,IC50,NCI-H2009,560 nM
